Consider 7 compounds from ChEMBL document CHEMBL1131139, “Synthesis and antibacterial activity of ketolides (6-O-methyl-3-oxoerythromycin derivatives): a new class of antibacterials highly potent against macrolide-resistant and -susceptible respiratory pathogens” (1998).

Values after ≈ are worked out from the molar mass of the structure shown.

Assay type in all cases: functional
The subject of experiment [1] is Staphylococcus aureus. Nature of the experiment: In vitro inhibitory activity against Staphylococcus aureus (EryRi 011GO25i). The procedure, abridged: (§1)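 Two-fold agar dilution on Mueller-Hinton agar (pH 7.4). Inoculum from overnight plate cultures suspended in Mueller-Hinton broth, adjusted to 10^9 CFU/mL, diluted 1:200 and spotted by multipoint inoculator at about 10^4 CFU/spot. Plates incubated 37 °C for 20 h. MIC taken as lowest concentration with no visible growth.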

Experiment [2] deals with Streptococcus pneumoniae. The experiment can be described thus: In vitro inhibitory activity against Streptococcus pneumoniae (EryRc 030SJ1). The procedure, abridged: as §1
Experiment [3] concerns Streptococcus pneumoniae. Nature of the experiment: In vitro inhibitory activity against Streptococcus pneumoniae (032UC1). The procedure, abridged:
as §1

Experiment [4] deals with Streptococcus pneumoniae. The experiment can be described thus: In vitro inhibitory activity against Streptococcus pneumoniae (EryRi 030SJ5i). The procedure, abridged: as §1
For experiment [5], the system named is Staphylococcus aureus. The experiment can be described thus: In vitro inhibitory activity against Staphylococcus aureus (EryRc 011CB20). In short, it runs like this:
as §1

The test system of the next experiment is Streptococcus pyogenes. Nature of the experiment: In vitro inhibitory activity against Streptococcus pyogenes (02A1UC1). The procedure, abridged:
as §1

For experiment [6], the system named is Haemophilus influenzae. The experiment can be described thus: In vitro inhibitory activity against Haemophilus influenzae (351CB12). The procedure, abridged:
as §1

The next experiment deals with Escherichia coli. The experiment can be described thus: In vitro inhibitory activity against Escherichia coli (250 UC5). The procedure, abridged: as §1
The subject of experiment [7] is Staphylococcus epidermidis. Nature of the experiment: In vitro inhibitory activity against Staphylococcus epidermidis (EryRi 012GO11i). The procedure, abridged:
as §1

Experiment [8] deals with Haemophilus influenzae. The experiment can be described thus: In vitro inhibitory activity against Haemophilus influenzae (351HT3). In short, it runs like this:
as §1

For experiment [9], the system named is Staphylococcus aureus. Nature of the experiment: In vitro inhibitory activity against Staphylococcus aureus (011UC4). In short, it runs like this:
as §1

`CC[C@H]1OC(=O)[C@H](C)C(=O)[C@H](C)[C@@H](O[C@@H]2O[C@H](C)C[C@H](N(C)C)[C@H]2O)[C@](C)(OC)C[C@@H](C)/C(=N\OCCN(C)C)[C@H](C)[C@@H](O)[C@]1(C)O`: the MIC in the experiment with Staphylococcus aureus [1] came to 1.2 µg/mL (≈ 1.78 µM); against Streptococcus pneumoniae [2], 2.5 µg/mL (≈ 3.71 µM); with Streptococcus pneumoniae [3], 0.15 µg/mL (≈ 0.223 µM); against Streptococcus pneumoniae [4], 0.15 µg/mL (≈ 0.223 µM); against Staphylococcus aureus [5], 40 µg/mL (≈ 59.4 µM); in the experiment on Streptococcus pyogenes it was 0.01 µg/mL (≈ 0.0148 µM). The MIC against Haemophilus influenzae [6] amounted to 20 µg/mL (≈ 29.7 µM); in the experiment on Escherichia coli it was 40 µg/mL (≈ 59.4 µM); in experiment [7], 20 µg/mL (≈ 29.7 µM); in the experiment on Haemophilus influenzae [8] it was 20 µg/mL (≈ 29.7 µM); against Staphylococcus aureus [9], 0.08 µg/mL (≈ 0.119 µM).
As for `CC[C@H]1OC(=O)[C@H](C)C(=O)[C@H](C)[C@@H](O[C@@H]2O[C@H](C)C[C@H](N(C)C)[C@H]2O)[C@](C)(OC)C[C@@H](C)/C(=N\O[C@@H]2CCCNC2)[C@H](C)[C@@H](O)[C@]1(C)O`, the MIC came out at 2.5 µg/mL (≈ 3.64 µM) in the experiment on Staphylococcus aureus [1]; 0.3 µg/mL (≈ 0.437 µM) against Streptococcus pneumoniae [2]; 0.08 µg/mL (≈ 0.117 µM) with Streptococcus pneumoniae [3]; 0.3 µg/mL (≈ 0.437 µM) in the experiment on Streptococcus pneumoniae [4]; 40 µg/mL (≈ 58.3 µM) in the experiment on Staphylococcus aureus [5]; 0.04 µg/mL (≈ 0.0583 µM) against Streptococcus pyogenes. The MIC with Haemophilus influenzae [6] came to 0.6 µg/mL (≈ 0.875 µM); against Escherichia coli, 40 µg/mL (≈ 58.3 µM); in [7], 0.6 µg/mL (≈ 0.875 µM); against Haemophilus influenzae [8], 2.5 µg/mL (≈ 3.64 µM); with Staphylococcus aureus [9] it was 0.15 µg/mL (≈ 0.219 µM).
As to `CC[C@H]1OC(=O)[C@H](C)C(=O)[C@H](C)[C@@H](O[C@@H]2O[C@H](C)C[C@H](N(C)C)[C@H]2O)[C@](C)(OC)C[C@@H](C)/C(=N\O[C@H]2CCCNC2)[C@H](C)[C@@H](O)[C@]1(C)O`, the MIC stood at 5 µg/mL (≈ 7.29 µM) with Staphylococcus aureus [1]; 40 µg/mL (≈ 58.3 µM) with Streptococcus pneumoniae [2]; 0.3 µg/mL (≈ 0.437 µM) in the experiment on Streptococcus pneumoniae [3]; 0.08 µg/mL (≈ 0.117 µM) in the experiment with Streptococcus pneumoniae [4]; 40 µg/mL (≈ 58.3 µM) against Staphylococcus aureus [5]; 0.3 µg/mL (≈ 0.437 µM) in the experiment with Streptococcus pyogenes. The MIC against Haemophilus influenzae [6] turned out to be 2.5 µg/mL (≈ 3.64 µM); against Escherichia coli, 40 µg/mL (≈ 58.3 µM); in [7], 2.5 µg/mL (≈ 3.64 µM); in the experiment on Haemophilus influenzae [8], 20 µg/mL (≈ 29.2 µM); in the experiment on Staphylococcus aureus [9] it was 1.2 µg/mL (≈ 1.75 µM).
Take `CC[C@H]1OC(=O)[C@H](C)C(=O)[C@H](C)[C@@H](O[C@@H]2O[C@H](C)C[C@H](N(C)C)[C@H]2O)[C@](C)(OC)C[C@@H](C)C(=O)[C@H](C)[C@H]2N(NCCCc3ccnc4ccc(OC)cc34)C(=O)O[C@]12C`: the MIC in the experiment with Staphylococcus aureus [1] turned out to be 0.08 µg/mL (≈ 0.0967 µM); in the experiment with Streptococcus pneumoniae [2], 0.08 µg/mL (≈ 0.0967 µM); in the experiment on Streptococcus pneumoniae [3] it was 0.02 µg/mL (≈ 0.0242 µM); in the experiment with Streptococcus pneumoniae [4], 0.02 µg/mL (≈ 0.0242 µM); with Staphylococcus aureus [5], 40 µg/mL (≈ 48.4 µM); against Streptococcus pyogenes, 0.02 µg/mL (≈ 0.0242 µM). Further, the MIC was determined as 2.5 µg/mL (≈ 3.02 µM) against Haemophilus influenzae [6]; 40 µg/mL (≈ 48.4 µM) with Escherichia coli; 0.08 µg/mL (≈ 0.0967 µM) in experiment [7]; 1.2 µg/mL (≈ 1.45 µM) in the experiment with Haemophilus influenzae [8]; 0.04 µg/mL (≈ 0.0484 µM) in the experiment on Staphylococcus aureus [9].
`CC[C@H]1OC(=O)[C@H](C)C(=O)[C@H](C)[C@@H](O[C@@H]2O[C@H](C)C[C@H](N(C)C)[C@H]2O)[C@](C)(OC)C[C@@H](C)C(=O)[C@H](C)[C@H]2N(CCN(C)Cc3ccccc3)C(=O)O[C@]12C`: the MIC in the experiment on Staphylococcus aureus [1] came out at 0.6 µg/mL (≈ 0.789 µM); with Streptococcus pneumoniae [2] it was 10 µg/mL (≈ 13.2 µM); with Streptococcus pneumoniae [3] it was 0.02 µg/mL (≈ 0.0263 µM); with Streptococcus pneumoniae [4], 0.3 µg/mL (≈ 0.395 µM); against Staphylococcus aureus [5] it was 40 µg/mL (≈ 52.6 µM); against Streptococcus pyogenes, 0.04 µg/mL (≈ 0.0526 µM). Moreover, the MIC against Haemophilus influenzae [6] was 2.5 µg/mL (≈ 3.29 µM); against Escherichia coli, 40 µg/mL (≈ 52.6 µM); in experiment [7] it was 0.15 µg/mL (≈ 0.197 µM); in the experiment with Haemophilus influenzae [8], 5 µg/mL (≈ 6.58 µM); with Staphylococcus aureus [9], 0.15 µg/mL (≈ 0.197 µM).
As to `CC[C@H]1OC(=O)[C@H](C)C(=O)[C@H](C)[C@@H](O[C@@H]2O[C@H](C)C[C@H](N(C)C)[C@H]2O)[C@](C)(OC)C[C@@H](C)/C(=N\OC2CCCN(CCCc3ccccc3)C2)[C@H](C)[C@@H](O)[C@]1(C)O` (some centres not stated), the MIC against Staphylococcus aureus [1] worked out at 0.6 µg/mL (≈ 0.746 µM); in the experiment with Streptococcus pneumoniae [2], 1.2 µg/mL (≈ 1.49 µM); against Streptococcus pneumoniae [3], 0.08 µg/mL (≈ 0.0995 µM); against Streptococcus pneumoniae [4] it was 0.3 µg/mL (≈ 0.373 µM); in the experiment with Staphylococcus aureus [5] it was 40 µg/mL (≈ 49.7 µM); against Streptococcus pyogenes, 0.08 µg/mL (≈ 0.0995 µM). Besides, the MIC was 0.6 µg/mL (≈ 0.746 µM) in the experiment on Haemophilus influenzae [6]; 40 µg/mL (≈ 49.7 µM) in the experiment with Escherichia coli; 0.6 µg/mL (≈ 0.746 µM) in [7]; 5 µg/mL (≈ 6.22 µM) with Haemophilus influenzae [8]; 0.3 µg/mL (≈ 0.373 µM) against Staphylococcus aureus [9].
Take `CC[C@H]1OC(=O)[C@H](C)C(=O)[C@H](C)[C@@H](O[C@@H]2O[C@H](C)C[C@H](N(C)C)[C@H]2O)[C@](C)(OC)C[C@@H](C)C(=O)[C@H](C)[C@H]2N(CCCc3ccccc3)C(=O)O[C@]12C`: the MIC was 2.5 µg/mL (≈ 3.42 µM) against Staphylococcus aureus [1]; 40 µg/mL (≈ 54.7 µM) against Streptococcus pneumoniae [2]; 0.3 µg/mL (≈ 0.41 µM) in the experiment with Streptococcus pneumoniae [3]; 20 µg/mL (≈ 27.4 µM) in the experiment on Streptococcus pneumoniae [4]; 40 µg/mL (≈ 54.7 µM) in the experiment on Staphylococcus aureus [5]; 0.15 µg/mL (≈ 0.205 µM) in the experiment on Streptococcus pyogenes. For the same compound, the MIC against Haemophilus influenzae [6] turned out to be 10 µg/mL (≈ 13.7 µM); against Escherichia coli, 40 µg/mL (≈ 54.7 µM); in experiment [7], 1.2 µg/mL (≈ 1.64 µM); in the experiment with Haemophilus influenzae [8], 40 µg/mL (≈ 54.7 µM); against Staphylococcus aureus [9] it was 1.2 µg/mL (≈ 1.64 µM).
